In brackets after ≈: the same amount, converted by molar mass.
Assays:
Cryptococcus neoformans [1] = test: Growth inhibition of Cryptococcus neoformans ATCC 32264 at 3.4 ug/ml incubated for 48 hrs under dark condition by broth microdilution method relative to control; format: functional; conditions: ATCC 32264, 48 h, read-out: GI
Cryptococcus neoformans [2] = test: Growth inhibition of Cryptococcus neoformans ATCC 32264 at 125 ug/ml incubated for 48 hrs under dark condition by broth microdilution method relative to control; format: functional; conditions: ATCC 32264, 48 h, read-out: GI
Outline: (§1)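 CLSI M27-A3 broth microdilution in RPMI-1640, DMSO ≤1%. Inoculum 1-5 × 10^3 CFU/mL. Incubated 48 h at 30 °C, dark. % inhibition = 100 − (OD405 test − sterility control)/(OD405 growth control − sterility control), with growth and sterility control wells. Triplicate.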

Staphylococcus aureus [3] = test: Antibacterial activity against methicillin-resistant Staphylococcus aureus ATCC 43300 after 24 hrs by resazurin dye based microdilution assay; format: functional; conditions: ATCC 43300, 24 h
Outline: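 Broth microdilution in Mueller Hinton broth, inoculum 5 × 10^5 – 8 × 10^5. Compound stocks diluted in MHB with 5% DMSO and 0.1% Tween 80. Incubation 24 h at 35-37 °C. MIC is the lowest concentration with visible growth inhibition and/or by resazurin (1 mg/mL) read-out. Gentamicin as control. Run in duplicate, replicated at least three times.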

Cryptococcus neoformans [4] = test: Growth inhibition of Cryptococcus neoformans ATCC 32264 at 31.25 ug/ml incubated for 48 hrs under dark condition by broth microdilution method relative to control; format: functional; conditions: ATCC 32264, 48 h, read-out: GI; outline: as §1
Candida albicans [5] = test: Antifungal activity against Candida albicans ATCC 10231 incubated for 48 hrs under dark condition by broth microdilution method; format: functional; conditions: ATCC 10231, 48 h
Outline: (§2)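 CLSI M27-A3 broth microdilution in RPMI-1640, DMSO ≤1%, compounds at 250-0.98 µg/mL final. Inoculum 1-5 × 10^3 CFU/mL. Incubated 48 h at 30 °C in a moist dark chamber, read at OD405. MIC80 and MIC50 taken from % inhibition dose-response curves (mean ± SEM, triplicate). Amphotericin B was the positive control.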

Cryptococcus neoformans [6] = test: Growth inhibition of Cryptococcus neoformans ATCC 32264 at 15.62 ug/ml incubated for 48 hrs under dark condition by broth microdilution method relative to control; format: functional; conditions: ATCC 32264, 48 h, read-out: GI; outline: as §1
Plasmodium falciparum = test: Antiplasmodial activity against chloroquine-sensitive Plasmodium falciparum 3D7 assessed as reduction in parasitic LDH activity after 48 hrs by Malstat reagent based […] method; format: functional; conditions: 3D7, 48 h
Outline: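 Unsynchronized P. falciparum 3D7 at 0.5% parasitemia and 1% hematocrit in RPMI with 3% Albumax II. Exposed to 100, 25, 6.25 and 1.56 µg/mL for 48 h at 37 °C under 90% N2/5% CO2/5% O2. After three freeze-thaw cycles, LDH measured with Malstat and NBT/PES, 1 h in the dark, read at 650 nm. IC50 by Probit; triplicate, ≥2 experiments.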

Candida albicans [7] = test: Growth inhibition of Candida albicans ATCC 10231 at 31.25 ug/ml incubated for 48 hrs under dark condition by broth microdilution method relative to control; format: functional; conditions: ATCC 10231, 48 h, read-out: GI; outline: as §1
Candida albicans [8] = test: Growth inhibition of Candida albicans ATCC 10231 at 7.8 ug/ml incubated for 48 hrs under dark condition by broth microdilution method relative to control; format: functional; conditions: ATCC 10231, 48 h, read-out: GI; outline: as §1
Staphylococcus aureus [9] = test: Antibacterial activity against vancomycin-intermediate Staphylococcus aureus after 24 hrs by resazurin dye based microdilution assay; format: functional
Outline: (§3)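 MIC taken as the lowest concentration giving visible inhibition and/or by resazurin (1 mg/mL). Gentamicin was the control. Run in duplicate, repeated at least three times.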

Cryptococcus neoformans [10] = test: Antifungal activity against Cryptococcus neoformans ATCC 32264 incubated for 48 hrs under dark condition by broth microdilution method; format: functional; conditions: ATCC 32264, 48 h; outline: as §2
Candida albicans [11] = test: Growth inhibition of Candida albicans ATCC 10231 at 15.62 ug/ml incubated for 48 hrs under dark condition by broth microdilution method relative to control; format: functional; conditions: ATCC 10231, 48 h, read-out: GI; outline: as §1
Klebsiella pneumoniae [12] = test: Antibacterial activity against ESBL positive Klebsiella pneumoniae ATCC 700603 after 24 hrs by resazurin dye based microdilution assay; format: functional; conditions: Klebsiella pneumoniae, 700603, 24 h; outline: as §3
Cryptococcus neoformans [13] = test: Growth inhibition of Cryptococcus neoformans ATCC 32264 at 62.5 ug/ml incubated for 48 hrs under dark condition by broth microdilution method relative to control; format: functional; conditions: ATCC 32264, 48 h, read-out: GI; outline: as §1
Pseudomonas aeruginosa = test: Antibacterial activity against Pseudomonas aeruginosa ATCC 27853 after 24 hrs by resazurin dye based microdilution assay; format: functional; conditions: ATCC 27853, 24 h; outline: as §3
Neisseria gonorrhoeae = test: Antibacterial activity against beta lactamase positive Neisseria gonorrhoeae ATCC 31426 by oxidase test; format: functional
Outline: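 Agar dilution MIC on GC agar with 1% isovitalex containing increasing compound concentrations. Plates inoculated with about 1×10^4 CFU (5 µL). MIC is the lowest concentration that inhibited growth, with growth confirmed by oxidase test. Run in duplicate, repeated at least three times.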

Candida albicans [14] = test: Growth inhibition of Candida albicans ATCC 10231 at 3.4 ug/ml incubated for 48 hrs under dark condition by broth microdilution method relative to control; format: functional; conditions: ATCC 10231, 48 h, read-out: GI
Leishmania panamensis = test: Antileshmanial activity against EpiR/GFP fused Leishmania panamensis MHOM/CO/87/UA140 intracellular amastigotes infected in human […] cells after 72 hrs by flow cytometric method; format: functional, cell-based; conditions: MHOM/CO/87/UA140, 72 h
Outline: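 PMA-treated U-937 cells (3 × 10^5 cells/mL) infected with stationary-phase GFP L. panamensis promastigotes (15:1), 3 h at 34 °C, then washed. After 24 h, compounds added at 50, 12.5, 3.125 and 0.78 µg/mL for 72 h at 37 °C. EC50 by Probit; triplicate, two experiments.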

Candida albicans [15] = test: Growth inhibition of Candida albicans ATCC 10231 at 62.5 ug/ml incubated for 48 hrs under dark condition by broth microdilution method relative to control; format: functional; conditions: ATCC 10231, 48 h, read-out: GI; outline: as §1
Cryptococcus neoformans [16] = test: Growth inhibition of Cryptococcus neoformans ATCC 32264 at 7.8 ug/ml incubated for 48 hrs under dark condition by broth microdilution method relative to control; format: functional; conditions: ATCC 32264, 48 h, read-out: GI; outline: as §1
Klebsiella pneumoniae [17] = test: Antibacterial activity against carbapenemase positive Klebsiella pneumoniae BAA 1705 after 24 hrs by resazurin dye based microdilution assay; format: functional; conditions: BAA 1705, 24 h; outline: as §3
Trypanosoma cruzi = test: Antitrypanosomal activity against Trypanosoma cruzi Tulahuen intracellular amastigote harboring LacZ infected in human U937 cells after 72 hrs by CPRG/Nonidet reagent based spectrophotometric method; format: functional, cell-based; conditions: U-937, 72 h
Outline: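 U-937 cells at 2.5 × 10^5 cells/mL in RPMI-1640 with 10% serum and 0.1 µg/mL PMA were infected with β-galactosidase-transfected Tulahuen epimastigotes at 5 parasites per cell. Infected cells were exposed to 50, 12.5, 3.125 and 0.78 µg/mL for 72 h. CPRG (100 uM) and 0.1% Nonidet P-40 were added for 3 h, read at 570 nm. EC50 by Probit. Triplicate, at least two experiments; benznidazole as reference.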

Candida albicans [18] = test: Growth inhibition of Candida albicans ATCC 10231 at 125 ug/ml incubated for 48 hrs under dark condition by broth microdilution method relative to control; format: functional; conditions: ATCC 10231, 48 h, read-out: GI; outline: as §1
Staphylococcus aureus [19] = test: Antibacterial activity against methicillin-sensitive Staphylococcus aureus ATCC 25923 after 24 hrs by resazurin dye based microdilution assay; format: functional; conditions: ATCC 25923, 24 h; outline: as §3
Escherichia coli = test: Antibacterial activity against Escherichia coli ATCC 25922 after 24 hrs by resazurin dye based microdilution assay; format: functional; conditions: ATCC 25922, 24 h; outline: as §3
Candida albicans [20] = test: Growth inhibition of Candida albicans ATCC 10231 at 250 ug/ml incubated for 48 hrs under dark condition by broth microdilution method relative to control; format: functional; conditions: ATCC 10231, 48 h, read-out: GI; outline: as §1
U-937 = test: Cytotoxicity against human U937 cells after 72 hrs by MTT assay; format: cell-based; conditions: u-937, 72 h
Outline: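 Exponentially growing U-937 at 1 × 10^5 cells/mL in RPMI-1640 with 10% FBS were exposed to 200, 50, 12.5 and 3.125 µg/mL for 72 h at 37 °C, 5% CO2. MTT for 3 h, stopped with isopropanol/SDS, formazan read at 570 nm, blank-corrected. LC50 by Probit from % viability against untreated cells. Triplicate, at least two independent experiments.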

Cryptococcus neoformans [21] = test: Growth inhibition of Cryptococcus neoformans ATCC 32264 at 250 ug/ml incubated for 48 hrs under dark condition by broth microdilution method relative to control; format: functional; conditions: ATCC 32264, 48 h, read-out: GI; outline: as §1

CC(=O)N1N=C(c2ccc(Cl)cc2)CC1c1cccc(Nc2ccnc3cc(Cl)ccc23)c1 (stereo not given)
inhibition of growth at 3.4 µg/mL (Cryptococcus neoformans [1]): 11.1% | inhibition of growth at 125 µg/mL (Cryptococcus neoformans [2]): 53.4% | MIC (Staphylococcus aureus [3]): > 1000 µg/mL | inhibition of growth at 31.25 µg/mL (Cryptococcus neoformans [4]): 28.1% | MIC50 (Candida albicans [5]): ≥ 250 µg/mL | MIC80 (Candida albicans [5]): ≥ 250 µg/mL | inhibition of growth at 15.62 µg/mL (Cryptococcus neoformans [6]): 18.7% | EC50 (Plasmodium falciparum): 26.3 µg/mL (≈ 55.4 µM) | inhibition of growth at 31.25 µg/mL (Candida albicans [7]): 21.6% | inhibition of growth at 7.8 µg/mL (Candida albicans [8]): 19.6% | MIC (Staphylococcus aureus [9]): > 1000 µg/mL | MIC50 (Cryptococcus neoformans [10]): 125 µg/mL (≈ 263 µM) | MIC80 (Cryptococcus neoformans [10]): 250 µg/mL (≈ 526 µM) | inhibition of growth at 15.62 µg/mL (Candida albicans [11]): 20% | MIC (Klebsiella pneumoniae [12]): > 1000 µg/mL | inhibition of growth at 62.5 µg/mL (Cryptococcus neoformans [13]): 32.2% | MIC (Pseudomonas aeruginosa): > 1000 µg/mL | MIC (Neisseria gonorrhoeae): > 1000 µg/mL | inhibition of growth at 3.4 µg/mL (Candida albicans [14]): 14.7% | EC50 (Leishmania panamensis): 5.53 µg/mL (≈ 11.6 µM) | inhibition of growth at 62.5 µg/mL (Candida albicans [15]): 22.5% | inhibition of growth at 7.8 µg/mL (Cryptococcus neoformans [16]): 26.7% | MIC (Klebsiella pneumoniae [17]): > 1000 µg/mL | EC50 (Trypanosoma cruzi): 6.57 µg/mL (≈ 13.8 µM) | inhibition of growth at 125 µg/mL (Candida albicans [18]): 38.8% | MIC (Staphylococcus aureus [19]): > 1000 µg/mL | MIC (Escherichia coli): > 1000 µg/mL | inhibition of growth at 250 µg/mL (Candida albicans [20]): 40.9% | LC50 (U-937): 17 µg/mL (≈ 35.8 µM) | inhibition of growth at 250 µg/mL (Cryptococcus neoformans [21]): 100%

— ChEMBL document CHEMBL4038284, “Synthesis of novel quinoline-based 4,5-dihydro-1H-pyrazoles as potential anticancer, antifungal, antibacterial and antiprotozoal agents” (Eur J Med Chem, 2017)
